Experimental data: ChEMBL document CHEMBL1145460, “Novel vanilloid receptor-1 antagonists: 3. The identification of a second-generation clinical candidate with improved physicochemical and pharmacokinetic properties” (J Med Chem, 2007)
Values after ≈ are worked out from the molar mass of the structure shown. Each block holds one compound with its values, some of them ahead of it. Active and inactive are the calls of the source. No cut-off for these calls is given here.

What was measured:
[1] = Solubility in 0.01N HCl; type: physicochemical
How it was run: (§1)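 Thermodynamic solubility determined in a high-throughput automated format; media 0.01 N HCl, PBS and simulated intestinal fluid.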

[2] = Volume of distribution in Sprague-Dawley rat at 1 mg/kg, iv up to 6 hrs; type: ADME, organism-based; design: dose 1 mg/kg, route intravenous; details: in vivo, read-out: Vss
[3] = AUC (0 to infinity) in Sprague-Dawley rat at 3 mg/kg, po up to 8 hrs; type: ADME, organism-based; design: time infinity, dose 3 mg/kg, route oral; details: plasma
How it was run: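 Fasted male Sprague-Dawley rats were given a single oral dose of 3 mg/kg as a suspension in 5% Tween 80/Oraplus. Plasma was sampled for up to 8 h, and AUC0-∞ was reported in ng·h/mL.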

[4] = Oral bioavailability in Sprague-Dawley rat at 5 mg/kg; type: ADME, organism-based; details: in vivo
How it was run: (§2)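 Fasted male Sprague-Dawley rats given 5 mg/kg orally as a suspension in 5% Tween 80/Oraplus; plasma sampled up to 8 h.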

[5] = Solubility in PBS; type: physicochemical; how it was run: as §1
[6] = Clearance in Sprague-Dawley rat at 1 mg/kg, iv up to 6 hrs; type: ADME, organism-based; design: dose 1 mg/kg, route intravenous; details: in vivo
[7] = biological target: T1, Transient receptor potential cation channel subfamily V member 1 (Rattus norvegicus, UniProt O35433); assay: Inhibition of rat TRPV1 expressed in CHO cells assessed as capsaicin-induced Ca2+ influx; type: cell-based
[8] = biological target: T1, Transient receptor potential cation channel subfamily V member 1; assay: Inhibition of rat TRPV1 expressed in CHO cells assessed as acid-induced Ca2+ influx; type: cell-based
[9] = AUC (0 to infinity) in Sprague-Dawley rat at 1 mg/kg, iv up to 6 hrs; type: ADME, organism-based; design: time infinity, dose 1 mg/kg, route intravenous; details: plasma
[10] = Half life in Sprague-Dawley rat at 1 mg/kg, iv; type: ADME, organism-based; design: dose 1 mg/kg, route intravenous; details: in vivo
[11] = AUC (0-inf) in Sprague-Dawley rat at 5 mg/kg, po up to 8 hrs; type: ADME, organism-based; design: time infinity, dose 5 mg/kg, route oral; details: plasma; how it was run: as §2
[12] = Solubility in SIF; type: physicochemical; how it was run: as §1
Rattus norvegicus [13] = assay: Inhibition of capsaicin-induced flinching in rat at 10 mg/kg, po up to 8 hrs; type: functional, organism-based; design: dose 10 mg/kg
How it was run: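 Rats given 10 mg/kg orally; capsaicin-induced flinching challenged at intervals up to 8 h after dosing.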

Rattus norvegicus [14] = species on record: Rattus norvegicus; assay: Reduction of thermal hyperalgesia in rat model of CFA-induced inflammation in assessed as minimum effective dose; type: functional; details: read-out: MED
How it was run: (§3)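 Complete Freund's adjuvant injected to induce inflammatory thermal hyperalgesia in rats; oral dose-response, minimum effective dose determined, with corresponding plasma level measured.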

Rattus norvegicus [15] = species on record: Rattus norvegicus; assay: Plasma concentration in rat model of CFA-induced inflammation; type: ADME, organism-based; details: in vivo; how it was run: as §3
[16] = Clearance in Sprague-Dawley rat at 1 mg/kg, iv after 72 hrs; type: ADME, organism-based; design: dose 1 mg/kg, route intravenous; details: in vivo
[17] = Volume of distribution at steady state in Sprague-Dawley rat at 1 mg/kg, iv after 72 hrs; type: ADME, organism-based; design: dose 1 mg/kg, route intravenous; details: in vivo, read-out: Vss
[18] = Half life in Sprague-Dawley rat at 1 mg/kg, iv after 72 hrs; type: ADME, organism-based; design: dose 1 mg/kg, route intravenous; details: in vivo
[19] = Clearance in dog at 1 mg/kg, iv; type: ADME, organism-based, Canis lupus familiaris; design: dose 1 mg/kg, route intravenous; details: in vivo
How it was run: (§4)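 Fed male animals given 1 mg/kg intravenously in 80% PEG-400/H₂O.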

[20] = Volume of distribution at steady state in dog at 1 mg/kg, iv; type: ADME, organism-based, Canis lupus familiaris; design: dose 1 mg/kg, route intravenous; details: in vivo, read-out: Vss; how it was run: as §4
[21] = Half life in dog at 1 mg/kg, iv; type: ADME, organism-based, Canis lupus familiaris; design: dose 1 mg/kg, route intravenous; details: in vivo; how it was run: as §4
[22] = Oral bioavailability in dog at 3 mg/kg; type: ADME, organism-based, Canis lupus familiaris; details: in vivo
How it was run: (§5)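 Fasted male animals dosed orally at 3 mg/kg, vehicle 10% Pluronic F108 in either Oraplus or H₂O.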

[23] = Clearance in monkey at 1 mg/kg, iv; type: ADME, organism-based, Macaca mulatta; design: dose 1 mg/kg, route intravenous; details: rhesus monkey, in vivo; how it was run: as §4
[24] = Volume of distribution at steady state in monkey at 1 mg/kg, iv; type: ADME, organism-based, Macaca mulatta; design: dose 1 mg/kg, route intravenous; details: rhesus monkey, in vivo, read-out: Vss; how it was run: as §4
[25] = Half life in monkey at 1 mg/kg, iv; type: ADME, organism-based, Macaca mulatta; design: dose 1 mg/kg, route intravenous; details: rhesus monkey, in vivo; how it was run: as §4
[26] = Oral bioavailability in monkey at 3 mg/kg; type: ADME, organism-based, Macaca mulatta; details: rhesus monkey, in vivo; how it was run: as §5
Rattus norvegicus [27] = assay: Suppression of capsaicin-evoked paw flinching in orally dosed rat; type: functional; details: po
Rattus norvegicus [28] = species on record: Rattus norvegicus; assay: Plasma concentration in rat with capsaicin-evoked paw flinching; type: ADME, organism-based; details: in vivo

T1 sequence (O35433 whole entry): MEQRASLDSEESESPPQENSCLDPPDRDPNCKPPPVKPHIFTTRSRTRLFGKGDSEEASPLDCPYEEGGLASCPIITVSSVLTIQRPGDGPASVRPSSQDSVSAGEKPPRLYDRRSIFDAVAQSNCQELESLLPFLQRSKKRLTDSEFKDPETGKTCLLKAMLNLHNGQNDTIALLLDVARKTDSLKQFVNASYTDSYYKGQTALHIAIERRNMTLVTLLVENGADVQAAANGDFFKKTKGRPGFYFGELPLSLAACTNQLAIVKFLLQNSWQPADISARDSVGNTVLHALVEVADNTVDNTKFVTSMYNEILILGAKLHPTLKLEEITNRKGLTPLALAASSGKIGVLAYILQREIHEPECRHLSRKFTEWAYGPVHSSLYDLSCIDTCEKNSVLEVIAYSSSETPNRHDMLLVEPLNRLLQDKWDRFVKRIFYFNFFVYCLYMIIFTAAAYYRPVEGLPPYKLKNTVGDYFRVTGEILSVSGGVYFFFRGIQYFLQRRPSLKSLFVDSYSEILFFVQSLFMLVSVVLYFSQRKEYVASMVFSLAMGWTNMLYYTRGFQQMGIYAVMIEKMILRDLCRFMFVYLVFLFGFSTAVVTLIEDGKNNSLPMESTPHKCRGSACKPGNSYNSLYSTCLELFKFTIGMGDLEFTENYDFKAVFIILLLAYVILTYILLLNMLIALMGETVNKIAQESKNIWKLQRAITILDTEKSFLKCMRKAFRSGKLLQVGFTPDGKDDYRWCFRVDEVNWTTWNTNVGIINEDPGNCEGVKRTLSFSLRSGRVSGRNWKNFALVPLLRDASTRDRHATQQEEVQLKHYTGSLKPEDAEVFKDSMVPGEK

Structure (SMILES): CC(=O)Nc1nc2c(Oc3cc(N4CCN(C(C)C)CC4)ncn3)cccc2s1
solubility [1]: ≥ 200 µg/mL

Structure (SMILES): CC(=O)Nc1nc2c(Oc3cc(N4CCN(CCc5ccccc5)CC4)ncn3)cccc2s1
solubility [1]: ≥ 200 µg/mL

Structure (SMILES): CC(=O)Nc1nc2c(Oc3cc(N4CCN(C(C)(C)c5ccccc5)CC4)ncn3)cccc2s1
solubility [1]: ≥ 200 µg/mL

Structure (SMILES): CC(=O)Nc1nc2c(Oc3cc(N4CCOCC4)ncn3)cccc2s1
IC50 [7]: > 4000 nM
IC50 [8]: > 4000 nM
solubility [1]: 32 µg/mL (≈ 86.2 µM)

Structure (SMILES): CC(=O)Nc1nc2c(Oc3cc(N4CCN([C@@H](C)c5ccc(F)cc5)CC4)ncn3)cccc2s1
solubility [1]: ≥ 200 µg/mL
clearance [6]: 30 mL/min/kg
AUC(0-inf) [9]: 550 ng·h/mL
Vd [2]: 5.7 L/kg
half-life [10]: 2.5 h
AUC(0-inf) [11]: 2550 ng·h/mL
bioavailability [4]: 93%
solubility [5]: 31 µg/mL (≈ 62.9 µM)
solubility [12]: 121 µg/mL (≈ 246 µM)

Structure (SMILES): CC(=O)Nc1nc2c(Oc3cc(N4CCN(C(C)(C)C)CC4)ncn3)cccc2s1
IC50 [7]: 1500 nM
IC50 [8]: > 4000 nM
solubility [1]: ≥ 200 µg/mL

Structure (SMILES): COc1ccc(C(C)N2CCN(c3cc(Oc4cccc5sc(NC(C)=O)nc45)ncn3)CC2)cc1 (centres undefined)
solubility [1]: ≥ 200 µg/mL

Structure (SMILES): CC(=O)Nc1nc2c(Oc3cc(N4CCN(C(C)c5ccccc5)CC4)ncn3)cccc2s1 (centres undefined)
solubility [1]: ≥ 200 µg/mL
clearance [6]: 65 mL/min/kg

Structure (SMILES): CC(=O)Nc1nc2c(Oc3cc(N4CCN(C(C)c5ccc(C(F)(F)F)cc5)CC4)ncn3)cccc2s1 (centres undefined)
IC50 [7]: 5 nM
IC50 [8]: 1.8 nM
solubility [1]: ≥ 200 µg/mL
clearance [6]: 23.3 mL/min/kg
AUC(0-inf) [9]: 720 ng·h/mL
Vd [2]: 4.5 L/kg
half-life [10]: 2.7 h
AUC(0-inf) [11]: 120 ng·h/mL
bioavailability [4]: 3%
solubility [5]: 5 µg/mL (≈ 9.22 µM)
solubility [12]: 121 µg/mL (≈ 223 µM)

Structure (SMILES): CC(=O)Nc1nc2c(Oc3cc(N4CCNCC4)ncn3)cccc2s1
IC50 [7]: > 4000 nM
IC50 [8]: > 4000 nM
solubility [1]: 173 µg/mL (≈ 467 µM)

Structure (SMILES): CC(=O)Nc1nc2c(Oc3cc(N4CCN(CC(F)(F)F)CC4)ncn3)cccc2s1
IC50 [7]: 380 nM
IC50 [8]: 120 nM
solubility [1]: ≥ 200 µg/mL

Continued, in another order:

solubility [1]: < 1 µg/mL
Vd [2]: 1.6 L/kg
AUC(0-inf) [3]: 12500 ng·h/mL
bioavailability [4]: 32%
solubility [5]: < 1 µg/mL
Structure (SMILES): CC(=O)Nc1nc2c(Oc3cc(-c4ccc(C(F)(F)F)cc4)ncn3)cccc2s1 [AMG-517]

solubility [1]: ≥ 200 µg/mL
clearance [6]: 50 mL/min/kg
Structure (SMILES): CC(=O)Nc1nc2c(Oc3cc(N4CCN(C(C)c5ccccc5F)CC4)ncn3)cccc2s1 (centres undefined)

IC50 [7]: 330 nM
IC50 [8]: 19 nM
solubility [1]: 9 µg/mL (≈ 20.6 µM)
Structure (SMILES): CC(=O)Nc1nc2c(Oc3cc(N4CCC(C(F)(F)F)CC4)ncn3)cccc2s1

solubility [1]: ≥ 200 µg/mL
clearance [6]: 53.3 mL/min/kg
Structure (SMILES): CC(=O)Nc1nc2c(Oc3cc(N4CCN(C(C)c5cccc(F)c5)CC4)ncn3)cccc2s1 (centres undefined)

IC50 [7]: 350 nM
IC50 [8]: 10 nM
solubility [1]: 5 µg/mL (≈ 11.5 µM)
Structure (SMILES): CC(=O)Nc1nc2c(Oc3cc(C4CCC(C(F)(F)F)CC4)ncn3)cccc2s1 (centres undefined)

IC50 [7]: 3 nM
IC50 [8]: 5 nM
solubility [1]: ≥ 200 µg/mL
clearance [6]: 25 mL/min/kg
Structure (SMILES): CC(=O)Nc1nc2c(Oc3cc(N4CCN(CC(C)(C)C)CC4)ncn3)cccc2s1

solubility [1]: ≥ 200 µg/mL
Structure (SMILES): CC(=O)Nc1nc2c(Oc3cc(N4CCN(Cc5ccccc5)CC4)ncn3)cccc2s1

solubility [1]: ≥ 200 µg/mL
clearance [6]: 18.3 mL/min/kg
AUC(0-inf) [9]: 1000 ng·h/mL
Vd [2]: 2.9 L/kg
half-life [10]: 2.4 h
AUC(0-inf) [11]: 1800 ng·h/mL
bioavailability [4]: 35%
solubility [5]: 5 µg/mL (≈ 10.2 µM)
solubility [12]: 34 µg/mL (≈ 69 µM)
Structure (SMILES): CC(=O)Nc1nc2c(Oc3cc(N4CCN(C(C)c5ccc(F)cc5)CC4)ncn3)cccc2s1 (centres undefined)

Cp (Rattus norvegicus [15]): 70 ng/mL
clearance [16]: 13.8 mL/min/kg
Vd [17]: 2.6 L/kg
half-life [18]: 3.8 h
solubility [1]: ≥ 200 µg/mL
clearance [6]: 13.3 mL/min/kg
AUC(0-inf) [9]: 1200 ng·h/mL
Vd [2]: 2.8 L/kg
half-life [10]: 2.7 h
AUC(0-inf) [11]: 3100 ng·h/mL
bioavailability [4]: 51%
solubility [5]: 7 µg/mL (≈ 14.2 µM)
solubility [12]: 64 µg/mL (≈ 130 µM)
clearance [19]: 40 mL/min/kg
Vd [20]: 4 L/kg
half-life [21]: 2.7 h
bioavailability [22]: 83%
clearance [23]: 6.67 mL/min/kg
Vd [24]: 0.9 L/kg
half-life [25]: 3.2 h
bioavailability [26]: 12%
Cp (Rattus norvegicus [28]): 128 ng/mL
Structure (SMILES): CC(=O)Nc1nc2c(Oc3cc(N4CCN([C@H](C)c5ccc(F)cc5)CC4)ncn3)cccc2s1
Activity (Rattus norvegicus [13]): Active
minimal effective dose (Rattus norvegicus [14]): 1 mg/kg
ED50 (Rattus norvegicus [27]): 1.9 mg/kg

solubility [1]: 46 µg/mL (≈ 85.7 µM)
Structure (SMILES): CC(=O)Nc1nc2c(Oc3cc(N4CCN(C(c5ccccc5)c5ccccc5)CC4)ncn3)cccc2s1

solubility [1]: ≥ 200 µg/mL
Structure (SMILES): CCC(c1ccccc1)N1CCN(c2cc(Oc3cccc4sc(NC(C)=O)nc34)ncn2)CC1 (centres undefined)

IC50 [7]: 27 nM
IC50 [8]: 2.4 nM
solubility [1]: 13 µg/mL (≈ 29.9 µM)
Structure (SMILES): CC(=O)Nc1nc2c(Oc3cc(C4=CCC(C(F)(F)F)CC4)ncn3)cccc2s1 (centres undefined)

solubility [1]: 1.5 µg/mL (≈ 3.36 µM)
clearance [6]: 16.7 mL/min/kg
Structure (SMILES): CC(=O)Nc1nc2c(Oc3cc(N4CCN(c5ccccc5)CC4)ncn3)cccc2s1
